A short description of data set [1]: Metabolic stability in rat liver microsomes assessed as half life incubated for 15 mins by high resolution LC/MS analysis. The class given is ADME, Microsome. The conditions noted are these: 0.25 h. The essentials:
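Rat liver microsomes (0.5 mg/mL protein) with 1.0 μM compound and NADPH regenerating system in 100 mM phosphate pH 7.4, 15 min at 37 °C. Quenched with acetonitrile containing albendazole internal standard. Percent remaining measured by high-resolution LC/MS.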
For orientation: Liver microsomes are vesicles of endoplasmic reticulum, rich in cytochrome P450 enzymes.

A short description of data set [2]: Permeability of compound at pH 7.4 by PAMPA assay. The class given is ADME. The settings on record: read-out: permeability. Put shortly: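 Stirring double-sink PAMPA using a lipid/dodecane membrane tuned for GI passive permeability, pH 7.4 on donor and acceptor sides. Compound at 0.05 mM (0.5% DMSO), 30 min permeation at room temperature with donor stirring. Donor and acceptor concentrations read by UV plate reader.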

Data set [3] is described as follows: Kinetic solubility of the compound in pH 7.4 phosphate buffer measured after 6 hrs by UV spectroscopy. The settings on record: read-out: Kinetic_solubility. The class given is physicochemical.
In data set [4] the target is Isocitrate dehydrogenase [NADP] cytoplasmic (Homo sapiens, UniProt O75874, R132H). The experiment in a line: Inhibition of IDH1 R132H mutant (unknown origin) assessed as reduction in NADPH consumption using alpha-KG as substrate incubated for 5 mins by diaphorase/resazurin-coupled system. (The colour change of resazurin is a common sign of viable cells or microbes.)
Chain of Isocitrate dehydrogenase [NADP] cytoplasmic (Homo sapiens, UniProt O75874, R132H) (O75874 2-414 R132H limits assumed): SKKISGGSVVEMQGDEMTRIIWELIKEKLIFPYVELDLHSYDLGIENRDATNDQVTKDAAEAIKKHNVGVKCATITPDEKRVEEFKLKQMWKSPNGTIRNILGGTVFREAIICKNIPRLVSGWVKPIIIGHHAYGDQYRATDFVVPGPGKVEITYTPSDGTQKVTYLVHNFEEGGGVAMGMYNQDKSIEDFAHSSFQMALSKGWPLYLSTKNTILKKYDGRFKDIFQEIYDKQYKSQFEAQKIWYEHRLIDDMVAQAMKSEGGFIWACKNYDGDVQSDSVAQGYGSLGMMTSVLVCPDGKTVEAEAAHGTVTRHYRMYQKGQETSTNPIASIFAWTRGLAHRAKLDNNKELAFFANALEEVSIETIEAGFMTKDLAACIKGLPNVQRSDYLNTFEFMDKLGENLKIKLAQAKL

For data set [5], the target named is Isocitrate dehydrogenase [NADP] cytoplasmic (Homo sapiens, UniProt O75874, R132C). As to the kind of experiment: Inhibition of IDH1 R132C mutant (unknown origin) assessed as reduction in NADPH consumption using alpha-KG as substrate incubated for 5 mins by diaphorase/resazurin-coupled system.
Chain of Isocitrate dehydrogenase [NADP] cytoplasmic (Homo sapiens, UniProt O75874, R132C) (O75874 2-414 R132C limits assumed): as the sequence (O75874 2-414 R132H limits assumed) above, with H131C counted along it
The subject of data set [6] is Isocitrate dehydrogenase [NADP] cytoplasmic (Homo sapiens), O75874 [R132C]. As to the kind of experiment: Inhibition of IDH1 R132C mutant (unknown origin) assessed as reduction in NADPH consumption using alpha-KG as substrate at 38 uM incubated for 5 mins by diaphorase/resazurin-coupled system relative to control.
Data set [7] concerns Isocitrate dehydrogenase [NADP] cytoplasmic (Homo sapiens), O75874 [R132H]. As to the kind of experiment: Inhibition of IDH1 R132H mutant (unknown origin) assessed as reduction in NADPH consumption using alpha-KG as substrate at 38 uM incubated for 5 mins by diaphorase/resazurin-coupled system relative to control.
Chain of Isocitrate dehydrogenase [NADP] cytoplasmic (Homo sapiens), O75874 [R132H] (O75874 whole entry R132H): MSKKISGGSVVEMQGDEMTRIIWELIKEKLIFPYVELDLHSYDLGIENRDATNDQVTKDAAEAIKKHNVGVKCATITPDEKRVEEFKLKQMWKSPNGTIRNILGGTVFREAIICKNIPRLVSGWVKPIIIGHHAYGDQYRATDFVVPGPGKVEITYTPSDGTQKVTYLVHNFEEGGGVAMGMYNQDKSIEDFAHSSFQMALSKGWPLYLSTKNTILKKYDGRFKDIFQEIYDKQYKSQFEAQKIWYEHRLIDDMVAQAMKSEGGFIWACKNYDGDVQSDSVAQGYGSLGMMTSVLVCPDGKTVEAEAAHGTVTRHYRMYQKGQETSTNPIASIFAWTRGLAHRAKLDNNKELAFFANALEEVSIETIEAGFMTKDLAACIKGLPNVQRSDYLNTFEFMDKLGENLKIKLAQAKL
Data set [8] has the same test system. The experiment in a line: Inhibition of IDH1 R132H mutant (unknown origin) expressed in human U87 cells assessed as R-2-hydroxyglutarate production at 100 nM after 48 hrs by LC-MS analysis. The class given is cell-based. Set-up: scale not given: the % may be the effect or the level left. The essentials: (§1)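 U87-R132H cells (8000/well, DMEM high glucose, 10% FBS) were seeded, cultured overnight at 37 °C and 5% CO2, then given compound or DMSO. After 48 h, 2-HG secreted into the medium was measured by RapidFire LC-MS. Cell viability was checked by CellTiter-Glo.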

Data set [9] has the same test system. The experiment in a line: Inhibition of IDH1 R132H mutant (unknown origin) expressed in human U87 cells assessed as R-2-hydroxyglutarate production at 500 nM after 48 hrs by LC-MS analysis. Set-up: scale not given: the % may be the effect or the level left. In kind it is cell-based. Put shortly: as §1

pIC50: −log10 of the molar value. ≈ marks a conversion by molar mass, not a printed value.

Chain of Isocitrate dehydrogenase [NADP] cytoplasmic (Homo sapiens), O75874 [R132C] (O75874 whole entry R132C): as the sequence (O75874 whole entry R132H) above, with H132C counted along it

Turning to `CCc1cccc(CC)c1-n1c(CC2CC2)c(C(=O)N2CCNCC2)cc(-c2nc(-c3ccc(Cl)cc3)cs2)c1=O`, the t1/2 in data set [1] is 17 min. In addition, the Papp in [2] came out at 43 ×10⁻⁶ cm/s. In [3], the solubility kinetic at 6 h was below 1 µg/mL. Further, the figures for the pIC50 in data set [4] and in data set [5] were 7.26 and 7.31, respectively. The results for the inhibition in data set [6] and in data set [7] were 96% and 107%, respectively.
As to `CCc1cccc(CC)c1-n1c(C=C(C)C)c(C(=O)N2CCNC(=O)C2)cc(-c2nc(-c3ccc(Cl)cc3)cs2)c1=O`, the t1/2 in data set [1] was 2 min. Also, in [2], the Papp was 275 ×10⁻⁶ cm/s. Also, the solubility kinetic at 6 h in data set [3] is below 1 µg/mL. Also, the figures for the Activity in data set [8] and in data set [9] were 23% and 13%, respectively. The pIC50 is 7.46 in data set [4] and 7.41 in [5].
As for `CCOc1cccc(OCC)c1-n1c2c(cc(-c3nc(-c4ccc(Cl)cc4)cs3)c1=O)C(=O)CC(C)(C)C2`, the results for the pIC50 in [4] and in data set [5] were 6.41 and 6.80, respectively. The inhibition in data set [6] was determined as 86%; in data set [7] it was 76%.
Take `CCc1cccc(CC)c1-n1c(C=C(C)C)c(C(=O)N2CCNC3(CC3)C2)cc(-c2nc(-c3ccc(Cl)cc3)cs2)c1=O`: the t1/2 in data set [1] is 12 min. The Papp in [2] was 48 ×10⁻⁶ cm/s. Moreover, in [3], the solubility kinetic at 6 h was below 1 µg/mL. The Activity in data set [8] was determined as 17%; in [9], 14%. Besides, the values for the pIC50 in [4] and in [5] were 7.11 and 7.32, respectively.
As for `CC(C)Oc1ccccc1-n1c2c(cc(-c3nc(-c4ccc(Cl)cc4)cs3)c1=O)C(=O)CC(C)(C)C2`, the values for the pIC50 in data set [4] and in [5] were 5.96 and 6.33, respectively. The inhibition in [6] was found to be 77%; in data set [7] it was 80%.
For `CCCc1c(C(=O)N2CCNCC2)cc(-c2nc(-c3ccc(Cl)cc3)cs2)c(=O)n1-c1c(CC)cccc1CC`, the t1/2 in [1] was 27 min. The Papp in data set [2] was found to be 134 ×10⁻⁶ cm/s. The solubility kinetic at 6 h in data set [3] was below 1 µg/mL. Besides, the pIC50 was 7.12 in data set [4] and 7.00 in data set [5]. Also, the inhibition was 82% in [6] and 97% in [7].
As for `CCc1cccc(CC)c1-n1c2c(cc(-c3nc(-c4ccc(Cl)cc4)cs3)c1=O)C(=O)CC(C)(C)C2`, the pIC50 in data set [4] was 6.16; in data set [5] it was 6.62. For the same compound, the inhibition in data set [6] stood at 82%; in data set [7], 89%.
On to `CCc1cccc(CC)c1-n1c(C)c(C(=O)NCC(N)=O)cc(-c2nc(-c3ccc(Cl)cc3)cs2)c1=O`, for which the results for the pIC50 in data set [4] and in data set [5] were 5.80 and 5.42, respectively. Besides, the inhibition in [6] was 77%; in data set [7], 105%.
Turning to `CCc1cccc(CC)c1-n1c(C=C(C)C)c(C(=O)N2C3CCC2CNC3)cc(-c2nc(-c3ccc(Cl)cc3)cs2)c1=O`, in [1], the t1/2 is 9 min. The Papp in [2] worked out at 99 ×10⁻⁶ cm/s. For the same compound, the solubility kinetic at 6 h in [3] was below 1 µg/mL. Also, the Activity in data set [8] is 32%; in [9], 18%. Besides, the results for the pIC50 in data set [4] and in data set [5] were 7.21 and 7.33, respectively.
With `CCc1cccc(CC)c1-n1c(CC2CCNC2)c(C(=O)N2CCNCC2)cc(-c2nc(-c3ccc(Cl)cc3)cs2)c1=O` (stereo not given), the t1/2 in [1] came to 7 min. For the same compound, the Papp in [2] came to 24 ×10⁻⁶ cm/s. Further, the solubility kinetic at 6 h in [3] is below 1 µg/mL. In data set [4], the pIC50 was 5.00. Besides, the inhibition is 52% in data set [6] and 81% in [7].
Turning to `CCOc1ccc(OCC)c(-n2c3c(cc(-c4nc(-c5ccc(Cl)cc5)cs4)c2=O)C(=O)CC(C)(C)C3)c1`, the values for the pIC50 in data set [4] and in data set [5] were 6.80 and 7.19, respectively. The inhibition in [6] amounted to 75%; in [7], 85%.
With `CCc1cccc(CC)c1-n1c(C)c(C(=O)NCCNC)cc(-c2nc(-c3ccc(Cl)cc3)cs2)c1=O`, the pIC50 in data set [4] is 6.06; in [5], 6.49. Also, the values for the inhibition in data set [6] and in data set [7] were 96% and 101%, respectively.
`CCc1cccc(CC)c1-n1c(C=C(C)C)c(C(=O)N2CCNC(C)C2)cc(-c2nc(-c3ccc(Cl)cc3)cs2)c1=O` (stereo not given): the figures for the Activity in [8] and in [9] were 11% and 8%, respectively. The pIC50 in [4] is 7.36; in data set [5], 7.34.
Turning to `CCc1cccc(CC)c1-n1c(C)c(C(=O)N2CCNCC2)cc(-c2nc(-c3ccc(Cl)cc3)cs2)c1=O`, the pIC50 in [4] is 6.68; in data set [5], 5.82. Moreover, the inhibition was 93% in data set [6] and 103% in data set [7].
For `CCc1cccc(CC)c1-n1c(C)c(C(=O)NCCCNC)cc(-c2nc(-c3ccc(Cl)cc3)cs2)c1=O`, the values for the pIC50 in data set [4] and in [5] were 6.00 and 6.04, respectively. Besides, the inhibition in data set [6] worked out at 95%; in data set [7] it was 104%.
As for `CCc1ccc(OC)cc1-n1c(C=C(C)C)c(C(=O)N2CCNCC2)cc(-c2nc(-c3ccc(Cl)cc3)cs2)c1=O`, in data set [1], the t1/2 is reported as above 30 min. Further, the Papp in data set [2] is 549 ×10⁻⁶ cm/s. In addition, the solubility kinetic at 6 h in [3] was below 1 µg/mL. Besides, the Activity came to 40% in [8] and 19% in [9]. Moreover, the pIC50 in data set [4] was 6.94; in data set [5] it was 7.12.
For `COc1ccc(OC)c(-n2c3c(cc(-c4nc(-c5ccc(Cl)cc5)cs4)c2=O)C=CC(C)(C)C3)c1`, the pIC50 is 5.52 in data set [4] and 5.77 in data set [5]. Besides, the inhibition was 76% in data set [6] and 96% in data set [7].
Regarding `CC1(C)CC(=O)c2cc(-c3nc(-c4ccc(Cl)cc4)cs3)c(=O)n(-c3ccccc3C(=O)O)c2C1`, the pIC50 in data set [4] was 5.34; in data set [5], 4.96. The inhibition was determined as 105% in [6] and 96% in data set [7].
As for `CCc1cccc(CC)c1-n1c(C=C(C)C)c(C(=O)N2CCNC(C(=O)O)C2)cc(-c2nc(-c3ccc(Cl)cc3)cs2)c1=O` (stereo not given), the t1/2 in data set [1] was 23 min. In addition, in data set [2], the Papp was below 1 ×10⁻⁶ cm/s. Further, in data set [3], the solubility kinetic at 6 h came to 16 µg/mL (≈ 25.3 µM). Moreover, the results for the Activity in [8] and in data set [9] were 29% and 10%, respectively. Besides, the pIC50 is 7.26 in [4] and 7.19 in [5].
Turning to `COc1cccc(OC)c1-n1c2c(cc(-c3nc(-c4ccc(Cl)cc4)cs3)c1=O)C(=O)CC(C)(C)C2`, the pIC50 in data set [4] was 5.62; in [5] it was 5.80. The values for the inhibition in [6] and in data set [7] were 75% and 87%, respectively.
Regarding `CCc1cccc(CC)c1-n1c(C)c(C(=O)NCCN)cc(-c2nc(-c3ccc(Cl)cc3)cs2)c1=O`, the pIC50 in data set [4] was 6.42; in [5] it was 5.70. Also, the inhibition in data set [6] was 89%; in data set [7], 97%.
As for `CCc1cccc(CC)c1-n1c(CCOC)c(C(=O)N2CCNCC2)cc(-c2nc(-c3ccc(Cl)cc3)cs2)c1=O`, the pIC50 is 6.85 in data set [4] and 6.47 in data set [5]. The inhibition in [6] came to 92%; in [7] it was 102%.
For `COC(=O)c1ccsc1-n1c2c(cc(-c3nc(-c4ccc(Cl)cc4)cs3)c1=O)C(=O)CC(C)(C)C2`, in that order: 6.33, 6.33, 83% and 94%.
Take `COc1ccc(OC)c(-n2c3c(cc(-c4nc(-c5ccc(Cl)cc5)c[nH]4)c2=O)C(=O)CC(C)(C)C3)c1`: the results for the pIC50 in [4] and in data set [5] were 5.66 and 5.60, respectively. Also, the inhibition in [6] was found to be 77%; in data set [7], 82%.
For the compound `CCc1cccc(CC)c1-n1c(C(C)C)c(C(=O)N2CCNCC2)cc(-c2nc(-c3ccc(Cl)cc3)cs2)c1=O`, the pIC50 in [4] was 6.38; in [5] it was 6.41. In addition, the inhibition in [6] was determined as 92%; in data set [7], 102%.
For `CCc1cccc(CC)c1-n1c(C)c(C(=O)N2CCOCC2)cc(-c2nc(-c3ccc(Cl)cc3)cs2)c1=O`, in that order: 5.38, 5.39, 71% and 82%.
`CCc1ccccc1-n1c2c(cc(-c3nc(-c4ccc(Cl)cc4)cs3)c1=O)C(=O)CC(C)(C)C2`: the values for the pIC50 in data set [4] and in data set [5] were 5.70 and 6.06, respectively. The figures for the inhibition in [6] and in [7] were 83% and 91%, respectively.
As to `CCc1cccc(CC)c1-n1c(C)c(C(=O)NCC(=O)O)cc(-c2nc(-c3ccc(Cl)cc3)cs2)c1=O`, the pIC50 in data set [4] is 5.92; in [5], 4.96. Moreover, the inhibition in data set [6] was 87%; in data set [7], 106%.

The term pIC50 denotes the IC50 on a negative log10 scale, so that one unit is a factor of ten. Broadly, the inhibition is the drop in the measured response relative to a control, in per cent.

Values taken from ChEMBL document CHEMBL4811250, “Discovery and Optimization of 2H-1λ2-Pyridin-2-one Inhibitors of Mutant Isocitrate Dehydrogenase 1 for the Treatment of Cancer” (J Med Chem, 2021).
